These results are taken from article PMC5693322 (Blood, 2017).

Data set [1] deals with IL-6-pSTAT3 in HepG2 cells. Briefly: IL-6-induced phosphorylation of STAT3 in HepG2 cells, western blot. Type of data set: cell-based. Particulars: HepG2, 10 ng/mL IL-6 20 min. In a few lines: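 Western blot for pSTAT3 in HepG2 cells (EMEM, 10% FCS, 1% penicillin/streptomycin) after 20 min of 10 ng/mL IL-6, with test compound present. β-actin served as loading control. Values are percent of pSTAT3 induction relative to vehicle-treated cells, n = 2, mean ± SEM.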
Background: In western blotting, separated proteins are transferred to a membrane and probed.

For a further data set, the target named is T1, ACVR1 (ALK2) (Homo sapiens, UniProt Q04771).
T1 sequence (Q04771 21-509): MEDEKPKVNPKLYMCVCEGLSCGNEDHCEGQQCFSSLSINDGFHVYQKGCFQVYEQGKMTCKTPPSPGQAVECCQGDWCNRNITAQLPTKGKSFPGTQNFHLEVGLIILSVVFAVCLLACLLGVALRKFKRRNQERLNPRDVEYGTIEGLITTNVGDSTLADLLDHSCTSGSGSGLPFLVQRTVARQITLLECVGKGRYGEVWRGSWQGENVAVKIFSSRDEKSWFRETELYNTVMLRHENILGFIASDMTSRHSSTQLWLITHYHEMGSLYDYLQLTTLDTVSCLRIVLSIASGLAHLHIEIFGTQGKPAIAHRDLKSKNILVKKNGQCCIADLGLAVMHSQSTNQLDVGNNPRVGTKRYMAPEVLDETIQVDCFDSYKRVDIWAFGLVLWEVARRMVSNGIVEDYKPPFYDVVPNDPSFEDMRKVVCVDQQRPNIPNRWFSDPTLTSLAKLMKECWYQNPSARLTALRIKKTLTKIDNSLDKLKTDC
Briefly: SelectScreen LanthaScreen Eu Kinase Binding Assay.

In data set [2] the test system is BMP6-pSMAD1/5/8 in HepG2 cells. The experiment in a line: BMP6-induced phosphorylation of SMAD1/5/8 in HepG2 cells, western blot. The class given is cell-based. The conditions noted are these: HepG2, 10 ng/mL BMP6 30 min, cpd added 2 hours before. The procedure, abridged:
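HepG2 cells were grown in EMEM with 10% FCS and 1% penicillin/streptomycin. Test compound was added 2 h before stimulation with BMP6 (10 ng/mL, 30 min). pSMAD1/5/8 was detected by western blot with HRP secondary antibodies, using β-actin as loading control. Results are percent of pSMAD1/5/8 induction normalized to vehicle-treated cells, n = 5, mean ± SEM.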

The subject of another data set is patients. The conditions noted are these: clinical studies ref 18, 20; cited from earlier work.
Data set [3] relates to FPN1 protein in RAW 264.7 cells. Type of data set: cell-based, murine. The conditions noted are these: RAW 264.7, FeCl3 50 μM 20 h, hepcidin 1 μg/mL + MMB 10 nM-1 μM 6 h. The procedure, abridged:
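RAW 264.7 cells were cultured in DMEM with 10% FCS, 1% penicillin/streptomycin and 2 mM glutamine at 37°C and 5% CO2. FeCl3 (50 μM, 20 h) induced FPN1. Cells then received hepcidin (1 μg/mL) alone or with test compound (10, 100, 500 nM, 1 μM) for another 6 h. Untreated cells were controls. FPN1 was measured by western blot and densitometry, normalized to β-actin, n = 3 per group.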

Another data set has as its system ACD rats. The experiment in a line: PG-APS-induced rat model of anemia of chronic disease. Type of data set: in vivo. The procedure, abridged: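 Female Lewis rats on standard diet (180 mg iron/kg) were made anemic by intraperitoneal PG-APS. From 2 weeks after PG-APS they received test compound 25 mg/kg or vehicle once daily for 3 days up to 21 days. Hb and RBC were counted on a Vet-ABC analyzer. Serum iron was measured by QuantiChrom kit. Spleen FPN1 was measured by western blot (n = 4). Liver Inhibin BB mRNA was measured by TaqMan RT-PCR on 4 μg of guanidinium-phenol-extracted RNA. Time points were compared by unpaired t test.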

Another data set concerns healthy rats. Briefly: MMB treatment of healthy rats. Type of data set: in vivo, rat.
Where [4] appears, read: ACD rats, 25 mg/kg once daily, days 14 and 21, vs vehicle.
The mark [5] stands for this setting: ACD rats, 5, 10 or 25 mg/kg for 3 days, hepatic nuclear extracts.
The mark [6] stands for this setting: ACD rats, 5, 10 or 25 mg/kg once daily for 3 days.
The mark [7] stands for this setting: ACD rats, 5, 10 or 25 mg/kg, 3 weeks, FACS.
[8] abbreviates: healthy rats, 5, 10 or 25 mg/kg.
Setting [9] is: healthy rats, any MMB dose, 3 days.

Structures are written as SMILES.

Turning to `N#CC[C@H](C1CCCC1)n1cc(-c2ncnc3[nH]ccc23)cn1` [RUX, ruxolitinib, reference compound], the “inhibition of IL-6-pSTAT3 signaling” value in data set [1] is listed as “blocked”. Moreover, at ACVR1 (ALK2) (ACVR1/ALK2, BMPR1a/ALK3 and TGFBR1/ALK5 assays), the “inhibitory activity in type I BMPR kinase / TGFBR1 binding assays” value is on record as “no relevant inhibitory activity”. For the same compound, in data set [2], the “inhibition of BMP6-pSMAD1/5/8 signaling” value is listed as “not BMP6-pSMAD1/5/8”. The “patients who experienced grade 3 or 4 anemia” value in the data set on patients is 45.2%.

A word on the IC50: it is the concentration that inhibits the measured activity by half. On to `N#CCNC(=O)c1ccc(-c2ccnc(Nc3ccc(N4CCOCC4)cc3)n2)cc1` [MMB, momelotinib], for which the “inhibition of IL-6-pSTAT3 signaling” value in data set [1] was “inhibited”. Further, the “effect on FPN1 protein expression in presence of hepcidin” value in data set [3] was “no effect”. In the data set on ACD rats (ACD rats, 25 mg/kg once daily), the “mean corpuscular Hb” value is given as “increase”, the mean corpuscular volume result is “increase”, the neutrophil count entry is listed as “reductions” and the “white blood cell count” value is on record as “reductions”. Besides, in the data set with ACD rats (setting [4]), the Hb concentrations entry is reported as “significant increase” and the RBC count entry is “significant increase”. For the same compound, in the data set with ACD rats (ACD rats, 25 mg/kg, 3 days), the “FPN1 expression in the spleen” value is reported as “increase” and the “ferritin protein levels in the spleen” value is listed as “decreased”. Besides, the circulating iron concentrations result with ACD rats (ACD rats, 25 mg/kg, up to 21 days) is “increase”. The “Inhibin BB mRNA levels in the liver” value in the data set with ACD rats (ACD rats, 5, 10 or 25 mg/kg for 3 days) was “decreased”. Besides, in the data set with ACD rats (setting [5]), the “pSMAD1/5/8 in the livers” value is on record as “dose-dependent reduction” and the “pSTAT3 in the livers” value is on record as “dose-dependent reduction”. Besides, in the data set with ACD rats (setting [6]), the “liver Hamp mRNA expression” value is given as “reduced”, the serum hepcidin levels result is listed as “dose-dependent decrease” and the serum iron entry is given as “dose-dependent increase”. Moreover, in the data set with ACD rats (setting [7]), the “numbers of mature RBCs in bone marrow” value is “dose-dependent increase” and the “numbers of reticulocytes in bone marrow” value is reported as “dose-dependent increase”. Besides, the “splenic IL-6 cytokine mRNA levels” value in the data set with ACD rats (ACD rats, 3 days, especially at 25 mg/kg) is recorded as “modulated”. The same compound displayed an IC50 on ACVR1 (ALK2) of 8.4 nM. For the same compound, in data set [2], the “inhibition of BMP6-pSMAD1/5/8 signaling” value is listed as “inhibited”. Besides, in the data set on healthy rats (setting [8]), the “erythropoietic / circulating iron effects in healthy rats” value is given as “did not induce any of these effects”, the pSMAD1/5/8 protein levels entry is “not affected” and the pSTAT3 protein levels result is on record as “not affected”. In the data set on healthy rats (setting [9]), the “FPN1 protein levels in the spleen” value is listed as “no changes”, the “Hamp mRNA expression in the liver” value is recorded as “no changes” and the serum iron levels entry was “no changes”. In addition, the “patients who experienced grade 3 or 4 anemia” value in the data set with patients is 3%.
